Calls of active or inactive are those of the source. The rule behind the calls is not given here.
Key:
MDA-MB-231 [1] = assay: Antiproliferative activity against human MDA-MB-231 cells after 96 hrs by WST-1 cell proliferation assay; assay type: functional; settings: MDA-MB-231, 96 h
Procedure, shortened: (§1)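 Cells kept in RPMI-1640 with 10% FBS, penicillin and streptomycin at 37 °C, 5% CO2. Seeded at 5000 cells/well and exposed to 10-9–10-4 M compound or vehicle for 96 h. Live cells were read by WST-1. Viability was taken as percent of mean control and used to derive GI50. Triplicate experiments, mean values.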

[2] = biological target: T1, Steryl-sulfatase (Homo sapiens) (UniProt P08842); assay: Inhibition of STS in human JEG3 cells at 100 uM using [6,7-3H]E1S as substrate after 3 hrs by liquid scintillation spectrometry; assay type: cell-based
T1 sequence (whole entry): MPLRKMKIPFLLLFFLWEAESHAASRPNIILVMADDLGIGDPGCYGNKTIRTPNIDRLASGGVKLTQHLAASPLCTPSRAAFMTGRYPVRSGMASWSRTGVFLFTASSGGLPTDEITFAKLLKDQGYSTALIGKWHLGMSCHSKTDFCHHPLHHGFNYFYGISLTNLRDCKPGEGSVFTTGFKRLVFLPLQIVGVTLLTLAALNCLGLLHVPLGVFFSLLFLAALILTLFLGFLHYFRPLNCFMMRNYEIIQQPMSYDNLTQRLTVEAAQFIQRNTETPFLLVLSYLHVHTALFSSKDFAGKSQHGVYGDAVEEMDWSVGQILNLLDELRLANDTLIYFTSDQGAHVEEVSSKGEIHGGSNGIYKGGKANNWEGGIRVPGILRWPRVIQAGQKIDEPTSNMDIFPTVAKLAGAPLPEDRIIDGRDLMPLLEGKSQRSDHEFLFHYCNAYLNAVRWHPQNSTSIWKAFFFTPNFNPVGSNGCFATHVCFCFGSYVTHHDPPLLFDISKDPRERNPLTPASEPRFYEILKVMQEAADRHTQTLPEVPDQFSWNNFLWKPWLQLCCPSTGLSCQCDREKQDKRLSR
Procedure, shortened: (§2)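 JEG-3 cells were lysed in RIPA buffer and protein measured by BCA. Lysate (50 µg protein) was incubated 3 h in PBS with [6,7-3H]E1S at 20 µM final (unlabeled E1S added), with or without inhibitor. [4-14C]E1 tracked procedural losses. E1 was separated by toluene partition and counted by scintillation. Activity taken as pmol E1/h/mg protein and expressed as percent inhibited.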

DU-145 = assay: Antiproliferative activity against human DU145 cells after 96 hrs by WST-1 cell proliferation assay; assay type: functional; settings: DU-145, 96 h; procedure, shortened: as §1
Bos taurus = organism: Bos taurus; assay: Inhibition of [3H]colchicine binding to bovine brain tubulin at 5 uM after 10 mins by DEAE-cellulose filter method relative to control
Procedure, shortened: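 Bovine brain tubulin 0.1 mg/mL (1.0 µM) with 5.0 µM [3H]colchicine and inhibitor at 5.0 µM, incubated 10 min at 37 °C. CA-4 served as comparator.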

[3] = Inhibition of bovine brain tubulin polymerization preincubated for 15 mins followed by GTP addition measured after 20 mins by spectrophotometric analysis; set-up: species or system Bos taurus
Procedure, shortened: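 Bovine brain tubulin 1.0 mg/mL (10 µM) was preincubated without GTP with varied compound concentrations for 15 min at 30 °C, then chilled and given GTP (0.4 mM final). After a 0 °C baseline, turbidity rise was followed for 20 min after a jump to 30 °C. IC50 is the concentration that halves the turbidity increase.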

[4] = biological target: T1, Steryl-sulfatase (Homo sapiens); assay: Inhibition of STS in human JEG3 cells at 10 uM using [6,7-3H]E1S as substrate after 3 hrs by liquid scintillation spectrometry; assay type: cell-based; procedure, shortened: as §2
MDA-MB-231 [5] = assay: Antiproliferative activity against human MDA-MB-231 cells after 48 hrs by MTT assay; assay type: functional; settings: MDA-MB-231, 48 h
RPMI-8226 [6] = assay: Antitumor activity against human RPMI8226 cell lines xenografted in NCr-nude mouse assessed as tumor growth inhibition at 20 mg/kg, po for 28 days measured on day 53; assay type: functional; settings: RPMI-8226, po, read-out: TGI
Procedure, shortened: (§3)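 Female NCr-nude mice, 4-6 weeks old. 6 x 10^6 tumor cells mixed with an equal volume of Matrigel were implanted subcutaneously in the left flank. At about 100 mm3, mice were randomized into 3 groups of 6. Oral vehicle or compound given for 28 days. Tumor weight estimated as (w2 x l)/2 and read at day 53, 18 days after dosing ended.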

RPMI-8226 [7] = assay: Antitumor activity against human RPMI8226 cell lines xenografted in NCr-nude mouse assessed as tumor growth inhibition at 40 mg/kg, po for 28 days measured on day 53; assay type: functional; settings: RPMI-8226, po, read-out: TGI; procedure, shortened: as §3

| Structure (SMILES) | GI50 (MDA-MB-231 [1]) [µM] | inhibition [2] | GI50 (DU-145) [µM] | further results |
| --- | --- | --- | --- | --- |
| COc1cc2c(cc1OS(N)(=O)=O)NC(=O)N(Cc1ccccc1)C2 | > 100 | inactive | > 100 |  |
| COc1cccc(CN2Cc3cc(OC)c(O)cc3NC2=O)c1 | > 100 |  | > 100 |  |
| COc1ccc(OC)c(CN2Cc3cc(OC)c(O)cc3NC2=O)c1 | 2.3 | inactive | 1.5 |  |
| CCc1cc2c(cc1OS(N)(=O)=O)CCN(Cc1cc(OC)c(OC)c(OC)c1)C2 |  | Active |  |  |
| COc1ccc(CN2Cc3cc(OC)c(OS(N)(=O)=O)cc3NC2=O)cc1 | > 100 | inactive | > 100 |  |
| COc1cc2c(cc1O)NC(=O)N(Cc1ccccc1C)C2 | > 100 |  | > 100 |  |
| CCc1cc2c(cc1OS(N)(=O)=O)CCN(Cc1cc(Br)c(OC)c(OC)c1)C2 |  | Active |  |  |
| COc1ccc(CN2Cc3cc(OC)c(O)cc3NC2=O)cc1 | > 100 |  | > 100 |  |
| COc1cc2c(cc1O)NC(=O)N(Cc1cccc(Cl)c1)C2 | > 100 |  | 81 |  |
| COc1cc2c(cc1O)NC(=O)N(Cc1ccccc1)C2 | > 100 |  | > 100 |  |
| COc1cc2c(cc1OS(N)(=O)=O)NC(=O)N(Cc1cccc(Cl)c1)C2 | 2.2 | 70 to 80% | 3.2 | inhibition [4]: Active |
| COc1cc(CN2CCc3cc(OS(N)(=O)=O)ccc3C2)cc(OC)c1OC |  | Active |  |  |
| COc1ccc(/C=C\c2cc(OC)c(OC)c(OC)c2)cc1O [COMBRETASTATIN A4] |  |  |  | GI50 (MDA-MB-231 [5]): 0.045 µM |
| COc1cc2c(cc1O)CCN(Cc1cc(Br)c(OC)c(OC)c1)C2 |  | Active |  |  |
| COc1cc2c(cc1O)NC(=O)N(Cc1ccccc1F)C2 | > 100 |  | > 100 |  |
| COc1cc2c(cc1O)NC(=O)N(Cc1ccccc1Cl)C2 | 5 |  | 5.6 |  |
| COc1cc2c(cc1O)NC(=O)N(Cc1cc(OC)c(OC)c(OC)c1)C2 | 9.3 |  | 8.4 |  |
| COc1cc2c(cc1O)NC(=O)N(Cc1ccccc1OC)C2 | 5.7 |  | 2.2 |  |
| COc1cc2c(cc1OS(N)(=O)=O)CCN(Cc1cc(Br)c(OC)c(OC)c1)C2 |  | 45% |  |  |
| COc1cc(CN2CCc3cc(O)ccc3C2)cc(OC)c1OC |  | Active |  |  |

Further lines, with some results ahead:

| GI50 (MDA-MB-231 [1]) [µM] | inhibition [2] | GI50 (DU-145) [µM] | Structure (SMILES) | further results |
| --- | --- | --- | --- | --- |
| 0.2 | 70 to 80% | 0.5 | COc1cc2c(cc1OS(N)(=O)=O)NC(=O)N(Cc1ccccc1Cl)C2 | inhibition (Bos taurus): 43%; IC50 [3]: 5 µM; inhibition [4]: Active |
| 7.4 | 20 to 25% | 60 | COc1cc2c(cc1OS(N)(=O)=O)NC(=O)N(Cc1ccccc1C)C2 |  |
| 8.3 |  | 8.5 | COc1cc2c(cc1O)NC(=O)N(Cc1cccc(OC)c1OC)C2 |  |
| 34 |  | 33 | COc1cccc(CN2Cc3cc(OC)c(OS(N)(=O)=O)cc3NC2=O)c1 |  |
| 4.5 | 20 to 25% | 4.8 | COc1cc2c(cc1OS(N)(=O)=O)NC(=O)N(Cc1ccccc1F)C2 |  |
| 0.05 | inactive | 0.05 | COc1ccc(OC)c(CN2Cc3cc(OC)c(OS(N)(=O)=O)cc3NC2=O)c1 | inhibition (Bos taurus): 61%; IC50 [3]: 2.5 µM |
| 0.4 | inactive | 0.8 | COc1cc2c(cc1OS(N)(=O)=O)NC(=O)N(Cc1cccc(OC)c1OC)C2 | IC50 [3]: 8.6 µM |
| 0.1 | inactive | 0.1 | COc1cc2c(cc1OS(N)(=O)=O)NC(=O)N(Cc1cc(OC)c(OC)c(OC)c1)C2 | IC50 [3]: 5.6 µM |
| 0.2 | 70 to 80% | 0.3 | COc1ccccc1CN1Cc2cc(OC)c(OS(N)(=O)=O)cc2NC1=O | inhibition (Bos taurus): 55%; IC50 [3]: 2.5 µM; inhibition in vivo at 20 mg/kg (RPMI-8226 [6]): 27%; inhibition in vivo at 40 mg/kg (RPMI-8226 [7]): 31%; inhibition [4]: Active |

— ChEMBL document CHEMBL4024775, “Quinazolinone-Based Anticancer Agents: Synthesis, Antiproliferative SAR, Antitubulin Activity, and Tubulin Co-crystal Structure” (J Med Chem, 2018)
